The values below come from ChEMBL document CHEMBL1135463 (J Med Chem, 2002).

Molecules are shown by their SMILES. Converted amounts (≈) assume the structure as drawn.

One may read the GI50 as the concentration giving 50% growth inhibition. Broadly, the IC50 is the concentration needed to halve the response being measured. Broadly, the inhibition is the percentage by which the read-out fell short of the control. High values mean a response far below the control, low ones a response near the control. Broadly, the MIC is the lowest concentration that inhibits growth of the organism.

The test system of assay [1] is BXPC-3. Put plainly: Cell growth inhibition against pancreatic BXPC-3 cells, 50% reduction in the net protein increase. The class given is functional. The settings on record: Homo sapiens. The method, boiled down: (§1)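 Human tumour lines kept in 5% FBS/RPMI-1640, plated and incubated 24 h before compound dilutions were added. Exposure 48 h, then TCA fixation, washing and sulforhodamine B staining, with optical density read on a plate reader. GI50 is the concentration giving a 50% reduction in net protein increase, calculated from the OD data.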

Assay [2] deals with DU-145. Put plainly: Cell growth inhibition of prostate DU-145 cells, expressed as 50% reduction in the net protein increase. Format: functional. The conditions noted are these: Homo sapiens. In a few lines:
as §1

Another assay relates to NCI-H460. Nature of the assay: Cell growth inhibition of lung-NSC NCI-H460 cells, expressed as 50% reduction in the net protein increase. The class given is functional. The conditions noted are these: Homo sapiens. The method, boiled down: as §1
Assay [3] deals with P388. Put plainly: Evaluated for cell growth inhibition of the mouse leukemia P388 cells in 10% horse serum/Fisher media. The class given is functional. The conditions noted are these: read-out: ED50 (the source's name). The method, boiled down:
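Murine P388 leukaemia cells grown in 10% horse serum/Fisher medium, incubated 24 h, then compound dilutions added. After 48 h, cells counted on a Coulter Z1 particle counter and the ED50 for growth inhibition calculated.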

Assay [4] deals with SF-268. Nature of the assay: Cell growth inhibition of central nervous system (CNS) SF-268 cells, expressed as 50% reduction in the net protein increase. Format: functional. The settings on record: Homo sapiens. In a few lines: as §1
The target of the next assay is Tubulin (Bos taurus, UniProt Q6B856+Q862L2+Q862F3). Put plainly: Inhibition of tubulin polymerization reported as IC50. Format: functional. The method, boiled down:
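Tubulin at 10 µM with a range of drug concentrations. Extent of assembly read after 20 min at 30 °C. IC50 taken from the concentration needed to halve assembly.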

For assay [5], the target named is T1, Tubulin (Bos taurus) (UniProt Q6B856+Q862L2+Q862F3). Nature of the assay: Inhibition of radiolabeled [3H]colchicine binding to tubulin at a concentration of 2 uM of the compound. The class given is protein assay. In a few lines: (§2)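 [3H]colchicine 5.0 µM incubated with tubulin 1.0 µM plus inhibitor at the stated level, 10 min at 37 °C, then colchicine binding measured. Reported as percent inhibition.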

In assay [6] the target is T1, Tubulin (Bos taurus). Nature of the assay: Inhibition of radiolabeled [3H]colchicine binding to tubulin at a concentration of 5 uM of the compound. The class given is protein assay. The method, boiled down: as §2
For assay [7], the system named is KM-20L2. Nature of the assay: Cell growth inhibition of colon KM20L2 cells, expressed as 50% reduction in the net protein increase. The class given is functional. The conditions noted are these: Homo sapiens. The method, boiled down:
as §1

Assay [8] deals with BXPC-3. Nature of the assay: In vitro growth inhibition of BXPC-3 (human pancreatic adenocarcinoma) cell line. The class given is functional.
Assay [9] concerns DU-145. Nature of the assay: In vitro growth inhibition of DU-145 (human prostate carcinoma) cell line. The class given is functional.
Assay [10] deals with KM-20L2. Nature of the assay: In vitro growth inhibition of KM20L2 cell line. The class given is functional. The conditions noted are these: Homo sapiens.
Assay [11] can be described thus: In vitro growth inhibition of NCI-H460 (human non-small cell lung carcinoma) cell line. The class given is functional.
The test system of a further assay is Neisseria gonorrhoeae. Put plainly: The minimum inhibitory concentration (MIC) that inhibits all visible growth of the Neisseria gonorrhoeae (bacteria). Format: functional. In a few lines:
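Broth microdilution following NCCLS reference methods (M7-A4 for aerobic bacteria, the yeast broth dilution standard for fungi). MIC is the lowest compound concentration giving optically clear wells, with no visible growth of the test organism.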

In assay [12] the test system is P388. Put plainly: In vitro inhibition of P388 (murine leukemia) cell proliferation. Format: functional. The settings on record: Mus musculus, read-out: ED50 (the source's name).
The subject of assay [13] is SF-268. Put plainly: In vitro growth inhibition of central nervous system SF-268 cell line. The class given is functional. The settings on record: Homo sapiens.
In the next assay the test system is MCF7. Nature of the assay: Cell growth inhibition of breast MCF-7 cells, expressed as 50% reduction in the net protein increase. The class given is functional. The conditions noted are these: Homo sapiens.

Turning to `COc1ccc(/C=C\c2cc(OC)cc(OC)c2)cc1` [8Z-3,4',5-TRIMETHOXYSTILBENE], the GI50 was found to be 0.0034 µg/mL (≈ 0.0126 µM) in the assay with BXPC-3 [1], 0.0054 µg/mL (≈ 0.02 µM) in the assay with DU-145 [2], 0.0028 µg/mL (≈ 0.0104 µM) in the assay with NCI-H460 and 0.0044 µg/mL (≈ 0.0163 µM) in the assay with SF-268 [4]. Moreover, the EC50 in the assay with P388 [3] is 0.0262 µg/mL (≈ 0.0969 µM). For the same compound, the IC50 against Tubulin came to 1800 nM. Also, the inhibition was determined as 88% at Tubulin (Bos taurus) [5] and 95% at Tubulin (Bos taurus) [6].
On to `COc1ccc(/C=C\c2cc(OC)c(OC)c(OC)c2)cc1O` [COMBRETASTATIN A4], for which the GI50 was 0.39 µg/mL (≈ 1.23 µM) in the assay with BXPC-3 [1]; 0.0008 µg/mL (≈ 0.00253 µM) with DU-145 [2]; 0.34 µg/mL (≈ 1.07 µM) with KM-20L2 [7]; 0.0006 µg/mL (≈ 0.0019 µM) with NCI-H460; greater than 0.01 µg/mL in the assay with SF-268 [4]. Besides, the EC50 in the assay on P388 [3] turned out to be 0.0003 µg/mL (≈ 0.000948 µM).
Regarding `COc1ccc(/C=C\c2cc(O)cc(O)c2)cc1`, the GI50 in the assay on BXPC-3 [8] worked out at 14.1 µg/mL (≈ 58.2 µM); in the assay on DU-145 [9] it was 10.6 µg/mL (≈ 43.8 µM); in the assay with KM-20L2 [10] it was 17.7 µg/mL (≈ 73.1 µM); in [11], 6.4 µg/mL (≈ 26.4 µM); with SF-268 [13], 15.6 µg/mL (≈ 64.4 µM); in the assay with MCF7, 12.7 µg/mL (≈ 52.4 µM). In addition, the minimal inhibitory concentration (MIC) in the assay with Neisseria gonorrhoeae was found to be 16 µg/mL (≈ 66 µM). Further, in the assay on P388 [12], the EC50 is 2.75 µg/mL (≈ 11.4 µM).
For the compound `Oc1ccc(/C=C\c2cc(O)cc(O)c2)cc1` [CIS-RESVERATROL], the GI50 amounted to 15.5 µg/mL (≈ 67.9 µM) in the assay on BXPC-3 [8]; 10.2 µg/mL (≈ 44.7 µM) with DU-145 [9]; 22 µg/mL (≈ 96.4 µM) in the assay on KM-20L2 [10]; 13.2 µg/mL (≈ 57.8 µM) in [11]; 5 µg/mL (≈ 21.9 µM) with SF-268 [13]; 14.8 µg/mL (≈ 64.8 µM) in the assay on MCF7. In the assay with P388 [12], the EC50 stood at 24.4 µg/mL (≈ 107 µM).
Take `COc1cc(/C=C\c2ccc(OP(=O)(OCc3ccccc3)OCc3ccccc3)cc2)cc(OC)c1`: the GI50 in the assay on BXPC-3 [8] turned out to be 5.4 µg/mL (≈ 10.5 µM); in the assay on DU-145 [9], 35.6 µg/mL (≈ 68.9 µM); with KM-20L2 [10], 24.7 µg/mL (≈ 47.8 µM); in [11], 10.7 µg/mL (≈ 20.7 µM); in the assay on SF-268 [13] it was 38.5 µg/mL (≈ 74.5 µM); with MCF7, 9 µg/mL (≈ 17.4 µM). In addition, the EC50 in the assay with P388 [12] was determined as 4.45 µg/mL (≈ 8.62 µM).
As to `COc1ccc(C(=O)c2cc(OC)c(OC)c(OC)c2)cc1O` [PHENSTATIN], the GI50 with KM-20L2 [7] is 0.04 µg/mL (≈ 0.126 µM); in the assay with NCI-H460, 0.0057 µg/mL (≈ 0.0179 µM); in the assay with SF-268 [4], 0.052 µg/mL (≈ 0.163 µM). For the same compound, the EC50 in the assay on P388 [3] worked out at 0.0033 µg/mL (≈ 0.0104 µM). This compound also returned an IC50 against Tubulin of 1100 nM. Further, the results for the inhibition on Tubulin (Bos taurus) [5] and at Tubulin (Bos taurus) [6] were 73% and 85%, respectively.
Turning to `COc1ccc(/C=C/c2cc(O)cc(O)c2)cc1` [RESVERATROL 4'-METHYL ETHER], the GI50 with BXPC-3 [8] was determined as 6.3 µg/mL (≈ 26 µM); with DU-145 [9], 2.7 µg/mL (≈ 11.1 µM); in the assay with KM-20L2 [10], 3.8 µg/mL (≈ 15.7 µM); in assay [11], 6.8 µg/mL (≈ 28.1 µM); in the assay on SF-268 [13], 3.1 µg/mL (≈ 12.8 µM); in the assay on MCF7, 3.4 µg/mL (≈ 14 µM). Moreover, the EC50 in the assay on P388 [12] came to 28.9 µg/mL (≈ 119 µM).
As for `COc1ccc(C(=O)c2cc(O)cc(O)c2)cc1`, the GI50 stood at 21.2 µg/mL (≈ 86.8 µM) with BXPC-3 [8]; 15 µg/mL (≈ 61.4 µM) in the assay with DU-145 [9]; 24.5 µg/mL (≈ 100 µM) with KM-20L2 [10]; 16.6 µg/mL (≈ 68 µM) in [11]; 24.5 µg/mL (≈ 100 µM) in the assay on SF-268 [13]; 21.7 µg/mL (≈ 88.8 µM) in the assay with MCF7. The EC50 in the assay with P388 [12] came to 17.8 µg/mL (≈ 72.9 µM).
